We go through 22 compounds from ChEMBL document CHEMBL3351777, “Further studies on pyrazolo[1',5':1,6]pyrimido[4,5-d]pyridazin-4(3H)-ones as potent and selective human A1 adenosine receptor antagonists” (Eur J Med Chem, 2015).

The source made the active and inactive calls. No cut-off for these calls is given here.

Series [1] deals with T1, Adenosine receptor A3 (Homo sapiens) (UniProt P0DMS8).
T1 sequence (whole entry): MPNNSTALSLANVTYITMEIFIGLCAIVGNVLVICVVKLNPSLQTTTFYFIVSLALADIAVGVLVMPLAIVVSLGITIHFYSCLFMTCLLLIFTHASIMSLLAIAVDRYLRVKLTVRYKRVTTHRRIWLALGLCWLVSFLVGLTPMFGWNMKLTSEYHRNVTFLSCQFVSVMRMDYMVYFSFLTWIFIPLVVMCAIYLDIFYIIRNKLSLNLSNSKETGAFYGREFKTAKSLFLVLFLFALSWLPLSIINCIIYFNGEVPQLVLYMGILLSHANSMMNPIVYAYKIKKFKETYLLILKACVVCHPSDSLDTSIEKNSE
The experiment in a line: Displacement of [125I]AB-MECA from human adenosine A3 receptor expressed in CHO cells at 10 uM after 120 mins. Type of series: cell-based.

In series [2] the target is T2, Adenosine receptor A2a (Homo sapiens, UniProt P29274). The experiment in a line: Displacement of [3H]NECA from human adenosine A2A receptor expressed in CHO cells at 10 uM after 120 mins. Type of series: cell-based.
The target in series [3] is T3, Adenosine receptor A1 (Homo sapiens, UniProt P30542).
T3 sequence (P30542 whole entry): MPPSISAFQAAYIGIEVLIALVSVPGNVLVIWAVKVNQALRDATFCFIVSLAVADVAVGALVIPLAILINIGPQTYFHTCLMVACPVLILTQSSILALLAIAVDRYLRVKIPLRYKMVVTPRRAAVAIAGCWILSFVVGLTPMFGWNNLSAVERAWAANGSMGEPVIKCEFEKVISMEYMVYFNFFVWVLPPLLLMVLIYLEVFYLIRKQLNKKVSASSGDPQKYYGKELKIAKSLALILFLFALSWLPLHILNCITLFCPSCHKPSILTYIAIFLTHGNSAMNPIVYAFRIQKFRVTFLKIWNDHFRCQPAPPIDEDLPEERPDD
The experiment in a line: Displacement of [3H]DPCPX from human adenosine A1 receptor expressed in CHO cells after 120 mins. Type of series: cell-based.

The species named for series [4] is Mus musculus. The experiment in a line: Toxicity in Swiss albino mouse assessed as change in motor coordination by measuring number of falls from the rotating rod by rotarod test relative to control. Type of series: organism-based. The note with it: in vivo. In short, it runs like this:
(§1)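 Male Swiss albino mice on the rota-rod, counting falls from the rotating rod at the doses used in passive avoidance. Compared with saline- and CMC-treated mice.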

The species named for series [5] is Mus musculus. The experiment in a line: Toxicity in Swiss albino mouse assessed as change in gross behavior by rotarod test relative to control. Type of series: organism-based. The note with it: in vivo. In short, it runs like this:
as §1

Series [6] addresses T4, Adenosine receptor A2b (Homo sapiens) (UniProt P29275).
T4 sequence (whole entry): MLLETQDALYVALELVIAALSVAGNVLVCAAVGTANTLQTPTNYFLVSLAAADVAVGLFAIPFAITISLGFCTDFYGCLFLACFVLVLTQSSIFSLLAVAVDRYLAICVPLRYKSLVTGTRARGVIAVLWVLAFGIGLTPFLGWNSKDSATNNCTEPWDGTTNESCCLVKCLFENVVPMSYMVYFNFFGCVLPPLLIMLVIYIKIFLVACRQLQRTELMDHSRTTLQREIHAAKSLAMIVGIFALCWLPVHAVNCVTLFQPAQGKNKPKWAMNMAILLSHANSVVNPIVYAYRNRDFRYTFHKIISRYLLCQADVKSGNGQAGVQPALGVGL
The experiment in a line: Antagonist activity at human recombinant adenosine A2B receptor expressed in CHO cells assessed as inhibition of NECA-induced cAMP accumulation at 10 uM after 15 mins by liquid scintillation spectrometry. Type of series: functional, cell-based. Also on record: scale not given: the % may be the effect or the level left. The procedure, abridged:
(§2)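 CHO cells expressing human A2B receptor, plated about 30000 per well and used after 24 h. Preincubated 15 min at 37 °C in DMEM with ADA (1 U/mL) and Ro20-1724 (20 μM). Compound at 10 μM was tested alone or with an EC50 concentration of NECA determined the same day. cAMP was measured by [3H]cAMP competition with bovine adrenal binding protein. Output is % of cAMP production versus agonist maximal effect.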

Series [7] addresses T4, Adenosine receptor A2b (Homo sapiens). As to the kind of experiment: Agonist activity at human recombinant adenosine A2B receptor expressed in CHO cells assessed as cAMP accumulation at 10 uM after 15 mins by liquid scintillation spectrometry (reference value: 50%). Type of series: functional, cell-based. In short, it runs like this: as §2
Series [8] addresses T5, Adenosine receptor A1 (Homo sapiens) (UniProt P30542).
T5 sequence (whole entry): T3 sequence (P30542 whole entry)
The experiment in a line: Displacement of [3H]DPCPX from human adenosine A1 receptor expressed in CHO cells at 10 uM after 120 mins. Type of series: cell-based.

For series [9], the target named is T2, Adenosine receptor A2a. The experiment in a line: Displacement of [3H]NECA from human adenosine A2A receptor expressed in CHO cells after 120 mins. Type of series: cell-based.
In series [10] the target is T6, Adenosine receptor A3 (Homo sapiens, UniProt P0DMS8).
T6 sequence (P0DMS8 whole entry): T1 sequence (whole entry)
The experiment in a line: Displacement of [125I]AB-MECA from human adenosine A3 receptor expressed in CHO cells after 120 mins. Type of series: cell-based.

Series [11] concerns the target T5, Adenosine receptor A1 (Homo sapiens). As to the kind of experiment: Antagonist activity at human recombinant adenosine A1 receptor expressed in CHO cells assessed as inhibition of NECA-induced cAMP accumulation at 1 nM to 10 uM after 15 mins by liquid scintillation spectrometry. Type of series: functional, cell-based. The procedure, abridged: (§3)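 Human A1-transfected CHO cells, preincubated 15 min at 37 °C with ADA (1 U/mL) and Ro20-1724 (20 μM). Cells received 1 μM forskolin plus 100 nM NECA, with or without compound (1 nM–10 μM), for 15 min. Stopped with 0.4 N HCl and neutralized with KOH. cAMP was measured by [3H]cAMP (2 nM) binding-protein competition, 150 min at 0 °C, with filtration and scintillation counting. Levels are % of forskolin (100%). Mean ± SEM of ≥3 experiments in duplicate.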

The target in series [12] is T3, Adenosine receptor A1. As to the kind of experiment: Antagonist activity at human recombinant adenosine A1 receptor expressed in CHO cells assessed as inhibition of NECA-induced cAMP accumulation after 15 mins by liquid scintillation spectrometry. Type of series: functional, cell-based. In short, it runs like this:
as §3

T2 sequence (P29274 whole entry): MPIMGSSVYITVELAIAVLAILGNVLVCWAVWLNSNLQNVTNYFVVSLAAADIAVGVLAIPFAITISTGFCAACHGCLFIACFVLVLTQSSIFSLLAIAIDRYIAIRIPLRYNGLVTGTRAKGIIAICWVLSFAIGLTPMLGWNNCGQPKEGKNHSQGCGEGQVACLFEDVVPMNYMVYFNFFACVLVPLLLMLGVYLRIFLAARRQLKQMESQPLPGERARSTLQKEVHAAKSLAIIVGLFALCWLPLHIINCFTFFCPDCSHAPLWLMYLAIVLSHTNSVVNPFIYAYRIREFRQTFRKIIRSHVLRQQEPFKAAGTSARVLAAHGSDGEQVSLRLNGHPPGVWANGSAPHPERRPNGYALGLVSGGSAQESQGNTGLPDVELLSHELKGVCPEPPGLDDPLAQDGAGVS

`CCc1nc2c(=S)n(Cc3ccccc3)nc(C3CCCC3)c2c2cc(-c3ccccc3)nn12`: the inhibition in series [1] turned out to be 24%; in series [2] it was 35%. In series [3], this compound gave a Ki of 0.0047 µM. Moreover, the Activity entry in series [4] and in series [5] was “Non-toxic” each time.
In the case of `Cc1nc2c(=O)n(Cc3ccccc3)nc(C3CCCCC3)c2c2cc(-c3ccccc3)nn12`, the figures for the inhibition in series [1] and in series [2] were 35% and 7%, respectively. For the same compound, the Activity in series [6] was 57.8%; in series [7], 2.1%; in [4], “Non-toxic”; in series [5], “Non-toxic”. In addition, in series [3], the affinity, expressed as Ki, was 0.0095 µM.
In the case of `S=c1c2ncn3nc(-c4ccccc4)cc3c2c(C2CCCC2)nn1Cc1ccccc1`, the figures for the inhibition in [1] and in series [2] were 54% and 37%, respectively. In series [3], this compound displayed a Ki of 0.0129 µM. The Activity entry in series [4] and in series [5] was “Non-toxic” throughout.
Consider `CCc1nc2c(=S)n(Cc3ccccc3)nc(C3CCCCC3)c2c2cc(-c3ccccc3)nn12`, for which the inhibition in [1] was 42%; in series [2], 0%. The Activity result in series [4] and in [5] was “Non-toxic” in each case.
For `CCc1nc2c(=O)n(Cc3ccccc3)nc(C3CCCCC3)c2c2cc(-c3ccccc3)nn12`, the inhibition stood at 40% in series [1] and 0% in series [2]. The compound further gave an inhibition constant (Ki) in [3] of 0.0152 µM. Moreover, the Activity entry in [4] and in [5] was “Non-toxic” throughout.
Take `Cc1nc2c(=O)n(Cc3ccccc3)nc(-c3ccsc3)c2c2cc(-c3ccccc3)nn12`: the inhibition amounted to 37% in series [1], 8% in series [8] and 57% in [2]. For the same compound, the Activity result in [4] and in [5] was “Non-toxic” each time.
For the compound `O=c1c2ncn3nc(-c4ccccc4)cc3c2c(-c2ccc(Cl)cc2)nn1Cc1ccccc1`, the figures for the inhibition in series [1], in [8] and in series [2] were 31%, 26% and 56%, respectively. The Activity result in [4] and in [5] was “Non-toxic” in each case.
In the case of `Cc1nc2c(=O)n(Cc3ccccc3)nc(-c3ccc(Cl)cc3)c2c2cc(-c3ccccc3)nn12`, the inhibition in [1] is 25%; in series [8], 24%; in series [2] it was 28%. Further, the Activity entry in [4] and in series [5] was “Non-toxic” each time.
Turning to `Cc1nc2c(=S)n(Cc3ccccc3)nc(C3CCCCC3)c2c2cc(-c3ccccc3)nn12`, the results for the inhibition in series [1], in [8] and in [2] were 30%, 33% and 0%, respectively. Further, the Activity result in series [4] and in series [5] was “Non-toxic” throughout.
In the case of `Cc1nc2c(=O)n(Cc3ccccc3)nc(-c3cccs3)c2c2cc(-c3ccccc3)nn12`, the inhibition in series [1] was found to be 15%; in [8], 21%. The compound also displayed a Ki in series [9] of 2.6 µM. Moreover, the Activity entry in series [4] and in series [5] was “Non-toxic” throughout.
Regarding `S=c1c2ncn3nc(-c4ccccc4)cc3c2c(C2CCCCC2)nn1Cc1ccccc1`, the inhibition in [1] was found to be 31%; in series [2] it was 8%. Further, the Activity in [6] is 58.9%; in [7], 4.8%; in series [4] it was “Non-toxic”; in series [5], “Non-toxic”. Moreover, the affinity in series [3] corresponds to a Ki of 0.0095 µM.
On to `O=c1c2ncn3nc(-c4ccccc4)cc3c2c(C2CCCC2)nn1Cc1ccccc1`, for which the results for the Ki in series [10], in series [9] and in series [3] were 0.064 µM, 0.0755 µM and 0.0323 µM, respectively. Also, the Activity entry in series [4] and in [5] was “Non-toxic” in each case.
As for `CCc1nc2c(=O)n(Cc3ccccc3)nc(C3CCCC3)c2c2cc(-c3ccccc3)nn12`, in series [1], the inhibition came to 43%. The inhibitory constant (Ki) in series [9] came out at 0.662 µM; in series [3] it was 0.0035 µM. The Activity entry in [4] and in series [5] was “Non-toxic” each time.
Take `CCc1nc2c(=O)n(Cc3ccccc3)nc(-c3cccs3)c2c2cc(-c3ccccc3)nn12`: the inhibition in [1] stood at 30%; in [8] it was 16%; in series [2], 65%. In addition, the outcome in [11] was inactive. The Activity result in series [4] and in series [5] was “Non-toxic” throughout.
Turning to `O=c1c2ncn3nc(-c4ccccc4)cc3c2c(-c2cccnc2)nn1Cc1ccccc1`, the inhibition in [1] was determined as 21%. Moreover, the Activity entry in series [4] and in [5] was “Non-toxic” each time.
On to `CCc1nc2c(=O)n(Cc3ccccc3)nc(-c3ccsc3)c2c2cc(-c3ccccc3)nn12`, for which the inhibition in [1] came to 36%; in series [8], 5%; in [2], 41%. The Activity result in [4] and in series [5] was “Non-toxic” in each case.
`Cc1nc2c(=O)n(Cc3ccccc3)nc(C3CCCC3)c2c2cc(-c3ccccc3)nn12`: in [12], the IC50 turned out to be 0.0051 µM. For the same compound, the inhibition in series [1] was determined as 41%; in [2] it was 53%. This compound yielded a Ki in series [3] of 0.0062 µM. The Activity result in [4] and in series [5] was “Non-toxic” in each case.
As for `O=c1c2ncn3nc(-c4ccccc4)cc3c2c(-c2ccsc2)nn1Cc1ccccc1`, the results for the inhibition in [1] and in series [8] were 24% and 26%, respectively. This compound returned a Ki in series [9] of 0.0692 µM. The Activity result in series [4] and in [5] was “Non-toxic” in each case.
For the compound `Cc1nc2c(=S)n(Cc3ccccc3)nc(C3CCCC3)c2c2cc(-c3ccccc3)nn12`, the results for the inhibition in series [1], in [8] and in series [2] were 13%, 51% and 18%, respectively. Further, the Activity result in [4] and in series [5] was “Non-toxic” throughout.
Consider `O=c1c2ncn3nc(-c4ccccc4)cc3c2c(C2CCCCC2)nn1Cc1ccccc1`, for which the Ki in [10] amounted to 0.308 µM; in series [3], 0.172 µM. The inhibition in series [2] came out at 56%. In addition, the Activity result in series [4] and in series [5] was “Non-toxic” throughout.
On to `O=c1c2ncn3nc(-c4ccccc4)cc3c2c(-c2cccs2)nn1Cc1ccccc1`, for which the inhibition in series [1] is 16%; in [8] it was 45%. The affinity in series [9] corresponds to a Ki of 0.051 µM. Moreover, the Activity entry in series [4] and in [5] was “Non-toxic” in each case.
On to `CCc1nc2c(=O)n(Cc3ccccc3)nc(-c3ccc(Cl)cc3)c2c2cc(-c3ccccc3)nn12`, for which the inhibition was 51% in [1], 35% in [8] and 10% in [2]. In addition, in series [11], the outcome was inactive. The Activity result in series [4] and in [5] was “Non-toxic” throughout.
